Compounds with a hit are over-represented: about 4.7% of the library has one in this group of screens.
IMP-1 inh – blocks Pseudomonas aeruginosa IMP-1 metallo-beta-lactamase; purified IMP-1, nitrocefin hydrolysis, epi-absorbance fluorescence; inhibition, % at 5.6 µM; hit rate 0.45% among 290,000;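 active means inhibition above the mean plus 3 SD of all compounds in the same screening run, cut at about 4.5% in these data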
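System: Purified IMP-1 | Read-out basis: Percent enzyme inhibition | Controls: IMP-1 with DMSO as 0%, enzyme-free DMSO as 100% | Replicates: One well per compound | Doses: 5.6 µM nominal single concentration | Detection: Epi-absorbance fluorescence, 480 nm excitation, 530 nm emission | Incubation: 25 °C, 15 min preincubation, 25 min reaction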
aSyn UTR inh – 5' untranslated region of α-synuclein, MLPCN primary screen; alpha-synuclein 5'UTR reporter, inhibitor activity; inhibition, % (tested at 7.5 µM); hit rate 0.82% among 300,000; AID 1813; in the data active means inhibition above about 60%;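 further: H4 neuroglioblastoma cells stably carrying SNCA 5'UTR luciferase fusion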
697 NFkB inh – inhibitors of the PMA/ionomycin-induced NF-kB reporter in 697 B cells; 697 B-cell NF-kB luciferase reporter, 16 h; inhibition, % at 4 µM; hit rate 0.33% among 330,000; in the data active means inhibition above about 35%
VIM-2 inh – blocks Pseudomonas aeruginosa VIM-2 metallo-beta-lactamase. purified VIM-2, nitrocefin hydrolysis, epi-absorbance fluorescence. inhibition, % at 5.6 µM. hit rate 0.89% among 290,000. AID 1527;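 active means inhibition above the mean of all tested compounds plus 3 SD, cutoff set per screening run, cut at about 7.5% in these data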;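 further: red hydrolysis product quenches plate fluorescence so inhibitors raise well fluorescence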
Jurkat NFkB inh – inhibitors of the PMA/ionomycin-induced NF-kB reporter in Jurkat cells; PMA/ionomycin-induced NF-kB luciferase reporter, luminescence; inhibition, % at 4 µM; hit rate 0.53% among 330,000; in the data active means inhibition above about 50%
Mdm2 MdmX PPI – inhibitors of human Mdm2/MdmX interaction. O15151+Q00987. hit rate 3% among 330,000. AID 485346. SaOS-2 split-luciferase Mdm2/MdmX complementation, luminescence. inhibition, % at 8 µM;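 active means inhibition of at least 50% at 8 µM in the primary screen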
Target sequence (O15151 whole entry, looked up): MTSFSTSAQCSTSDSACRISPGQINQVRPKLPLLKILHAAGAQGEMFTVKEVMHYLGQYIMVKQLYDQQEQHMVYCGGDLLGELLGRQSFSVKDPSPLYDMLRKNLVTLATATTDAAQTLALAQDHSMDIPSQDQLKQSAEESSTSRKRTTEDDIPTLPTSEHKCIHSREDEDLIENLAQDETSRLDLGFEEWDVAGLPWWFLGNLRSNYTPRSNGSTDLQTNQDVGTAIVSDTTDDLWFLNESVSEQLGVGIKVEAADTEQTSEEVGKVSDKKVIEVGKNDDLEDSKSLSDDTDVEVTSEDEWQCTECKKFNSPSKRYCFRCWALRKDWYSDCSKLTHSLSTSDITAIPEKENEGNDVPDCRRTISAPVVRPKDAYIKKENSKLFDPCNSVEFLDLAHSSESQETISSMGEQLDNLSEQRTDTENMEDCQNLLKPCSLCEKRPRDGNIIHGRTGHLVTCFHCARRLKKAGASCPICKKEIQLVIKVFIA
Target sequence (Q00987 whole entry, looked up): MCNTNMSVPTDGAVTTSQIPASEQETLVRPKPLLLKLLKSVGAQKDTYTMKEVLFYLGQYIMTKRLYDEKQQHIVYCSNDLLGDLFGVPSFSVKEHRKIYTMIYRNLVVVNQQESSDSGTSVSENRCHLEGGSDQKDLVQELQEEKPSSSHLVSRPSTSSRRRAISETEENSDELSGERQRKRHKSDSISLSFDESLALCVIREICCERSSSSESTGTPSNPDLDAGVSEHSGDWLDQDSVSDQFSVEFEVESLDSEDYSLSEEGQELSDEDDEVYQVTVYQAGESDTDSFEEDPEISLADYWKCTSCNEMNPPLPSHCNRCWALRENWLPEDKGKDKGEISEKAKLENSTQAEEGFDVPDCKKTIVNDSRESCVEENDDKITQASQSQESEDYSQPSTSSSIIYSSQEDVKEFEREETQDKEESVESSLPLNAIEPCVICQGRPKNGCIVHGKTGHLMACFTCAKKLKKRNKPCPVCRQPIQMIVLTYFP
VIM-2 confirm – VIM-2 inhibition, confirmation assay | shares compounds with IMP-1 inh | purified VIM-2 enzyme, nitrocefin absorbance | hit rate 73% among 200 | inhibition, % at 5.6 µM | AID 1860; in the data active means inhibition above about 8%
TEM-1 inh 2 – blocks E. coli TEM-1 beta-lactamase, VIM-2 IMP-1 counter-screen | shares compounds with IMP-1 inh | nitrocefin absorbance inhibition | inhibition, % at 5.6 µM | hit rate 50% among 200; in the data active means inhibition above about 0.66%
IMP-1 inh conf – confirmation of P. aeruginosa IMP-1 metallo-beta-lactamase inhibitors; shares compounds with IMP-1 inh; purified IMP-1 enzyme, absorbance substrate hydrolysis; inhibition, % at 5.6 µM; hit rate 60% among 200; AID 2189; in the data active means inhibition above about 4.9%
Each line names hits and unclear results; the compound was inactive in the other large screens (follow-up assays come after a bar, where shown).

CCc1nnc(NC(=O)c2ccc(-c3ccc(C(C)=O)cc3)o2)s1	none (no result: IMP-1 inh, aSyn UTR inh, VIM-2 inh)
Cc1ccc(Cn2c(C(C)Nc3nc(-c4ccc(C)cc4)cs3)nc3cc(Cl)c(Cl)cc32)cc1 (stereo unspecified)	IMP-1 inh 29, VIM-2 inh 12 | VIM-2 confirm 11 | TEM-1 inh 2 inactive | IMP-1 inh conf 25
Cc1noc(C)c1COc1ccc(C(=O)NCc2cccs2)cc1	none (no result: IMP-1 inh, aSyn UTR inh, VIM-2 inh)
CC1=CC2=NC(=O)/C(=C/c3coc4ccc(Cl)cc4c3=O)C(=N)N2O1	IMP-1 inh 9.4, VIM-2 inh 13 | VIM-2 confirm 7.8 | TEM-1 inh 2 inactive | IMP-1 inh conf inactive
COc1ccccc1-n1c(SCC(=O)OC(C)C)nc2cccnc21	IMP-1 inh 38, VIM-2 inh 16 | VIM-2 confirm inactive | TEM-1 inh 2 inactive | IMP-1 inh conf inactive
COc1ccc(-c2nnc3c4ccccc4c(C)nn23)cc1	none
N#CC(C#N)=C1C=C2C=C(N3CCCCC3)CCC2CC1 (stereo unspecified)	IMP-1 inh 58, VIM-2 inh 48 (no result: aSyn UTR inh, 697 NFkB inh, Jurkat NFkB inh, Mdm2 MdmX PPI) | VIM-2 confirm 62 | TEM-1 inh 2 87 | IMP-1 inh conf 58
CC(C)CC(NS(=O)(=O)c1ccccc1)C(=O)O (stereo unspecified)	none
O=C(CNS(=O)(=O)c1cccc(Br)c1)NCC1CCCCC1	none
CCCc1cc(C(N)=S)ccn1	IMP-1 inh 4.8 | VIM-2 confirm inactive | TEM-1 inh 2 inactive | IMP-1 inh conf inactive
CC(C)(C)NC(=O)NC(=O)CN1c2cccc3cccc(c23)S1(=O)=O	none
Nc1ccc2c3c(cccc13)C(=O)N(c1ccccc1)C2=O	IMP-1 inh 37, VIM-2 inh 35 (no result: 697 NFkB inh, Jurkat NFkB inh, Mdm2 MdmX PPI) | VIM-2 confirm 35 | TEM-1 inh 2 47 | IMP-1 inh conf 33
Cc1ccc(/C=N\NC(=O)Cc2noc3ccccc23)cc1	none
O=C(Nc1ccc(-c2nc3ccccc3o2)cc1)c1ccc(N2CCOCC2)c([N+](=O)[O-])c1	none
Oc1sc(C=Nc2ccccc2)c2ccccc12	IMP-1 inh 15, VIM-2 inh 17 | VIM-2 confirm 23 | TEM-1 inh 2 inactive | IMP-1 inh conf inactive
Cc1cc(/C=N/NC(N)=S)c(O)c(/C=N/NC(N)=S)c1	IMP-1 inh 27, VIM-2 inh 26 | VIM-2 confirm 26 | TEM-1 inh 2 inactive | IMP-1 inh conf 25
Cc1ccc(OCCn2ccnc2)c([N+](=O)[O-])c1	none
O=C1CSC(=S)N1/N=C/c1cc(Br)c(O)c(Br)c1	IMP-1 inh 23, VIM-2 inh 13 (no result: 697 NFkB inh, Jurkat NFkB inh, Mdm2 MdmX PPI) | VIM-2 confirm 26 | TEM-1 inh 2 3.6 | IMP-1 inh conf 37
C=CCOc1ccccc1CN1CCN(CCc2ccccc2)C(CCO)C1 (stereo unspecified)	none
Nc1ccc2nc3c(=O)n(C4CCCCC4)c(=O)[nH]c3nc2c1	IMP-1 inh 24, VIM-2 inh 21 | VIM-2 confirm 23 | TEM-1 inh 2 30 | IMP-1 inh conf 16
CC(C)C[C@H](NC(=O)OC(C)(C)C)C(=O)N[C@@H](CO)[C@H](O)[C@@H]1C[C@@H]1C(=O)N1CCCC1	none
CCOc1ccc(NC(=O)CN(C)C(=O)c2cccnc2SC)cc1OCC	none
CC(=O)Oc1ccc2c(c1)Oc1cc(OC(C)=O)ccc1C21OC(=O)c2ccccc21	IMP-1 inh 140, VIM-2 inh 143 (no result: aSyn UTR inh) | VIM-2 confirm 14 | TEM-1 inh 2 3.3 | IMP-1 inh conf 4.7
O=C(Nc1nc2ccccc2[nH]1)c1cccs1	none
CCCCCc1ccc(OCCOCCn2c[n+](C)c3ccccc32)c(CCCCC)c1	none (no result: 697 NFkB inh, Jurkat NFkB inh, Mdm2 MdmX PPI)
O=C(Nc1ccc2c(c1)OCO2)c1ccccn1	none (no result: IMP-1 inh, aSyn UTR inh, VIM-2 inh)
CCCCN(C)C1=CC2=CC(=C(C#N)C#N)CCC2CC1 (stereo unspecified)	IMP-1 inh 43, VIM-2 inh 30 | VIM-2 confirm 53 | TEM-1 inh 2 79 | IMP-1 inh conf 50
Cc1cccc(N2C(=O)c3cccc4c(N)ccc(c34)C2=O)c1	IMP-1 inh 25, VIM-2 inh 21 | VIM-2 confirm 21 | TEM-1 inh 2 31 | IMP-1 inh conf 19
CCOc1ccc(NC(=O)c2c(NC(=O)CN3CCN(C)CC3)sc3c2CCC3)cc1	IMP-1 inh 4.7, VIM-2 inh 9.6 | VIM-2 confirm 16 | TEM-1 inh 2 inactive | IMP-1 inh conf inactive
CCn1c(SCC#N)nc2ccccc2c1=O	none
O=C(CNC(=O)c1ccc(Br)cc1)NCc1cccnc1	none
Cc1cc(C)c2cc(C(=O)N3CCC(N4CCCCC4)CC3)[nH]c2c1	none
Nc1ccc(Oc2ccc3nc(-c4ccccc4)c(-c4ccc([N+](=O)[O-])cc4)nc3c2)cc1	none
Nc1cccc(N2C(=O)c3cccc4c(N)ccc(c34)C2=O)c1	IMP-1 inh 18, VIM-2 inh 22 | VIM-2 confirm 18 | TEM-1 inh 2 21 | IMP-1 inh conf 14
O=C(OCCN1CCOCC1)c1ccccc1	none
Nc1ccc2nc3c(=O)n(CCc4ccccc4)c(=O)[nH]c3nc2c1	IMP-1 inh 11, VIM-2 inh 9.1 | VIM-2 confirm 19 | TEM-1 inh 2 33 | IMP-1 inh conf 18
CCN(CC)C1=CC2=CC(=C(C#N)C#N)CCC2CC1 (stereo unspecified)	IMP-1 inh 47, VIM-2 inh 36 | VIM-2 confirm 60 | TEM-1 inh 2 79 | IMP-1 inh conf 58
CCN(CC)c1ccc(/C=C2\C(=N)N3N=C(CC(=O)N4CCOCC4)SC3=NC2=O)cc1	IMP-1 inh 6.4, VIM-2 inh 11 | VIM-2 confirm 9.3 | TEM-1 inh 2 inactive | IMP-1 inh conf inactive
CCCCn1c(=O)[nH]c2nc3cc(N)ccc3nc2c1=O	IMP-1 inh 17, VIM-2 inh 19 (no result: aSyn UTR inh, 697 NFkB inh, Jurkat NFkB inh, Mdm2 MdmX PPI) | VIM-2 confirm 22 | TEM-1 inh 2 31 | IMP-1 inh conf 18
CC(C)[C@H](NC(=O)N1CCn2c1nc1ccccc12)C(=O)NC1CCCCC1	none
COC(=O)c1sccc1NC(=O)c1ccc(C#N)cc1	IMP-1 inh 32, VIM-2 inh 16 | VIM-2 confirm 14 | TEM-1 inh 2 inactive | IMP-1 inh conf 22
CCOc1ccc(CC2c3cc(OCC)c(OCC)cc3CCN2C(=O)c2cc(OC)c(OC)c(OC)c2)cc1OCC (stereo unspecified)	none
Cc1cc(Cl)cc(Br)c1OCCCN1C(=O)NC(C)(C)C1=O	none
N=C1/C(=C\c2coc3ccccc3c2=O)C(=O)N=C2SC=CN12	IMP-1 inh 8.6, VIM-2 inh 9.3 | VIM-2 confirm 16 | TEM-1 inh 2 3.6 | IMP-1 inh conf 12
